A short description of assay [1]: reduced viability of SK-BR-3 breast cancer cells – cell-based, 24 h, human, pilot screen (AID 572;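 active = viability at or below 10% of carrier control in both of two separate runs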;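 note: compound exposure lasted between 18 and 24 h rather than exactly 24 h; 100% = carrier-treated control wells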). The note with it: SK-BR-3 viability, CellTiter-Glo luminescence, at 10 µM, stronger effect = lower value. For orientation: In ATP-based viability assays light output follows the ATP content of the culture.
The nature of assay [2]: HUVEC growth inhibition – cell-based, human, primary screen (AID 575;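 active = viability at or below 30% in both replicate assays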;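 note: 100% = median of untreated cell wells with 0.1% DMSO on each plate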). The note with it: HUVEC proliferation, CellTiter-Glo luminescence, 72 h; at 10 µM; stronger effect = lower value. In outline: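 Test system: HUVEC primary cells. Quantity: 1250 endothelial cells in each well. Dosing: single-point 10 µM, DMSO 0.1% final. Incubation: 72 h treatment at 37 °C. Measured by: CTG luminescence. Control set: DMSO cell controls and MePR drug controls. Plate: collagen-coated 384-well format.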

A short description of assay [3]: H69AR cell proliferation blockers – human, duplicate replicates, primary screen (AID 580;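 active = viability at or under a set limit in both replicates, limit being median viability minus 3 SD, cut at about 48% in these data, passing the limit was not always enough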;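 note: 100% = mean luminescence of untreated wells and 0% = no signal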). The note with it: H69AR lung tumor cells viability, ATP luminescence, 72 h; at 10 µM; stronger effect = lower value.
Assay [4] is described as follows: MRP1 drug-resistance reversers in H69AR cells – cell-based, doxorubicin co-treatment, pilot screen (AID 601;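 active = viability loss from added drug above about 55%, and viability with drug at most 40%, in both replicates, limit read from the data, passing the limit was not always enough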). The following applies: CellTiter-Glo, 72 h, at 10 µM; for differential viability (reversal): stronger effect = higher value.
A short description of assay [5]: yeast transport mutant growth inhibition pilot in 384-well plates, post-Golgi transport modulator project (AID 636; in the data active = inhibition above about 31%). The following applies: absorbance 615 nm, about 18 h, stronger effect = higher value.
Assay [6] in a line: growth suppression of yeast trafficking mutant, preliminary HTS, modulators of trafficking downstream of Golgi apparatus project, 1536-format plate, OD 615 nm (AID 637). The following applies: yeast transport mutant growth, absorbance 615 nm, 18 h; stronger effect = higher value.
[7] abbreviates: H69AR cells + 2 uM doxorubicin, measured here: viability with 2 uM doxorubicin, stronger effect = lower value.
[8] abbreviates: H69AR cells, compound alone cytotoxicity.

Active and inactive are the calls of the source. Cut-off read from the data, not from the text of the source, unless noted: active = inhibition above about 30%; inactive = the rest.

Regarding `COc1ccc(C(=O)Nc2nc(C)c(C(=O)N(C)C)s2)cc1OC`, the viability is 70% (inactive) in assay [1]; 91% (inactive) in assay [2]; 94.9% (inactive) in assay [3]; 84.3% in assay [4] (setting [7]); 94.9% in assay [4] (setting [8]). Also, in assay [4] (H69AR cells + 2 uM doxorubicin), the differential viability (reversal) was 10.6% (inactive). For the same molecule, the inhibition in assay [5] was -8.63% (inactive); in assay [6] it was 4.52% (inactive).

As to `Cc1cc(Cl)ccc1OCC(=O)Nn1c(C)ccc1C`, the viability in assay [1] was 68% (inactive); in assay [2], 101% (inactive); in assay [3], 94% (inactive); in assay [4] (setting [7]), 82.9%; in assay [4] (setting [8]) it was 94%. Besides, the differential viability (reversal) in assay [4] (H69AR cells + 2 uM doxorubicin) was 11.1% (inactive). In addition, the inhibition is -1.37% (inactive) in assay [5] and -4.68% (inactive) in assay [6].

For the molecule `CSc1nnc(-c2cnccn2)n1Cc1ccccc1`, the viability was 96% (inactive) in assay [1]; 92.5% (inactive) in assay [2]; 102% (inactive) in assay [3]; 95.7% in assay [4] (setting [7]); 102% in assay [4] (setting [8]). Also, the differential viability (reversal) in assay [4] (H69AR cells + 2 uM doxorubicin) was 6.43% (inactive). Also, the inhibition in assay [5] was -2.88% (inactive); in assay [6], 0.73% (inactive).

With `CCOC(=O)c1c(NC(=O)Cn2c(=O)oc3ccccc32)oc(C)c1C(C)=O`, the viability is 81% (inactive) in assay [1]; 99.3% (inactive) in assay [2]; 101% (inactive) in assay [3]; 95.1% in assay [4] (setting [7]); 101% in assay [4] (setting [8]). For the same molecule, the differential viability (reversal) in assay [4] (H69AR cells + 2 uM doxorubicin) was 5.86% (inactive). In addition, the figures for the inhibition in assay [5] and in assay [6] were -1.23% (inactive) and -4.52% (inactive), respectively.

With `COc1cc(NC(=O)c2cccs2)cc(OC)c1`, the viability in assay [1] is 72% (inactive); in assay [2] it was 95.4% (inactive); in assay [3], 97.7% (inactive); in assay [4] (setting [7]), 84%; in assay [4] (setting [8]), 97.7%. Also, in assay [4] (H69AR cells + 2 uM doxorubicin), the differential viability (reversal) was 13.6% (inactive). Further, the inhibition in assay [5] was -2.97% (inactive); in assay [6], -8.18% (inactive).

Consider `Cc1cc(NC(=O)CCCC(=O)Nc2ccc(F)cc2)no1`, for which the viability was 101% (inactive) in assay [1]; 96.8% (inactive) in assay [2]; 97% (inactive) in assay [3]; 97.5% in assay [4] (setting [7]); 97% in assay [4] (setting [8]). Moreover, in assay [4] (H69AR cells + 2 uM doxorubicin), the differential viability (reversal) was -0.445% (inactive). In addition, the results for the inhibition in assay [5] and in assay [6] were -1.56% (inactive) and -1.48% (inactive), respectively.

In the case of `CN(Cc1ccccc1)C(=O)c1ccccc1NC(=O)c1ccco1`, the viability in assay [1] is 94% (inactive); in assay [2] it was 104% (inactive); in assay [3] it was 101% (inactive); in assay [4] (setting [7]), 87.1%; in assay [4] (setting [8]) it was 101%. Moreover, the differential viability (reversal) in assay [4] (H69AR cells + 2 uM doxorubicin) is 13.5% (inactive). The values for the inhibition in assay [5] and in assay [6] were -1.76% (inactive) and -2.55% (inactive), respectively.

For `CCOC(=O)Nc1cc(OC)c(OC)cc1Cc1nccc2cc(OC)c(OC)cc12`, the viability in assay [1] is 113% (inactive); in assay [2], 95.7% (inactive); in assay [3], 87.1% (inactive); in assay [4] (setting [7]) it was 81.5%; in assay [4] (setting [8]), 87.1%. The differential viability (reversal) in assay [4] (H69AR cells + 2 uM doxorubicin) was 5.61% (inactive). Also, the inhibition was -2.05% (inactive) in assay [5] and 28.7% (inactive) in assay [6].

`CCOC(=O)C(C(C)=O)c1nc(C)nc2c1nnn2Cc1ccccc1Cl` (centres undefined): the viability in assay [1] was 58% (inactive); in assay [2], 71.7% (inactive); in assay [3], 79.4% (inactive); in assay [4] (setting [7]) it was 89.1%; in assay [4] (setting [8]) it was 79.4%. Moreover, the differential viability (reversal) in assay [4] (H69AR cells + 2 uM doxorubicin) is -9.73% (inactive). Also, the inhibition in assay [5] is 1.08% (inactive); in assay [6], -2.18% (inactive).

As to `O=C(CN1C(=O)c2ccccc2S1(=O)=O)Nc1ccc(S(=O)(=O)N2CCCCCC2)cc1`, the viability in assay [1] is 110% (inactive); in assay [2], 81.4% (inactive); in assay [3], 103% (inactive); in assay [4] (setting [7]), 89.3%; in assay [4] (setting [8]) it was 103%. In addition, in assay [4] (H69AR cells + 2 uM doxorubicin), the differential viability (reversal) was 14.2% (inactive). Besides, the inhibition is 5.48% (inactive) in assay [5] and -1.45% (inactive) in assay [6].

Turning to `Cc1cccn2c(=O)c3cc(C#N)c(=NC(=O)c4ccncc4)n(Cc4ccco4)c3nc12`, the viability in assay [1] was 110% (inactive); in assay [2], 64.1% (inactive); in assay [3], 67% (inactive); in assay [4] (setting [7]) it was 51.7%; in assay [4] (setting [8]), 67%. In addition, the differential viability (reversal) in assay [4] (H69AR cells + 2 uM doxorubicin) is 15.3% (inactive). Also, the values for the inhibition in assay [5] and in assay [6] were -1.58% (inactive) and 7.74% (inactive), respectively.

Turning to `CCOC(=O)C1CSC(CC(=O)Nc2ccc(Cl)cc2)C(=O)N1` (centres undefined), the viability in assay [1] was 86% (inactive); in assay [2] it was 111% (inactive); in assay [3] it was 103% (inactive); in assay [4] (setting [7]) it was 91.4%; in assay [4] (setting [8]) it was 103%. The differential viability (reversal) in assay [4] (H69AR cells + 2 uM doxorubicin) is 11.6% (inactive). The inhibition in assay [5] was 0% (inactive); in assay [6], -3.64% (inactive).

With `O=S1(=O)CCN2C(=N1)SC1=C2CCN(Cc2ccccc2)C1`, the viability in assay [1] is 106% (inactive); in assay [2] it was 96.7% (inactive); in assay [3] it was 89% (inactive); in assay [4] (setting [7]), 90.2%; in assay [4] (setting [8]), 89%. In addition, the differential viability (reversal) in assay [4] (H69AR cells + 2 uM doxorubicin) is -1.18% (inactive). Further, the inhibition is -9.04% (inactive) in assay [5] and 3.09% (inactive) in assay [6].

On to `COc1ccc(-c2nnc(SC(C)C(=O)Nc3nccs3)n2-c2ccccc2)cc1OC` (centres undefined), for which the viability in assay [1] is 105% (inactive); in assay [2], 83.5% (inactive); in assay [3], 86.8% (inactive); in assay [4] (setting [7]) it was 87.4%; in assay [4] (setting [8]), 86.8%. In addition, the differential viability (reversal) in assay [4] (H69AR cells + 2 uM doxorubicin) was -0.545% (inactive). For the same molecule, the results for the inhibition in assay [5] and in assay [6] were -0.96% (inactive) and 3.87% (inactive), respectively.

As for `CCOC(=O)Cn1nnnc1CN(Cc1ccc(OC)cc1)Cc1cc2cc(C)ccc2[nH]c1=O`, the viability in assay [1] is 101% (inactive); in assay [2], 101% (inactive); in assay [3] it was 94.3% (inactive); in assay [4] (setting [7]) it was 94.9%; in assay [4] (setting [8]), 94.3%. The differential viability (reversal) in assay [4] (H69AR cells + 2 uM doxorubicin) is -0.605% (inactive). In addition, the inhibition in assay [5] was -1.33% (inactive); in assay [6] it was 4.55% (inactive).

`Clc1ccc(Cl)c(-c2nn3c(Cn4cnc5ccccc54)nnc3s2)c1`: the viability was 78% (inactive) in assay [1]; 98.5% (inactive) in assay [2]; 102% (inactive) in assay [3]; 96% in assay [4] (setting [7]); 102% in assay [4] (setting [8]). Further, in assay [4] (H69AR cells + 2 uM doxorubicin), the differential viability (reversal) is 6.11% (inactive). In addition, the results for the inhibition in assay [5] and in assay [6] were -6.3% (inactive) and -0.18% (inactive), respectively.

Turning to `COC(=O)c1ccccc1NC(=O)C1CCN(S(=O)(=O)c2cc(C)ccc2OC)CC1`, the viability in assay [1] was 78% (inactive); in assay [2], 78.9% (inactive); in assay [3] it was 79.1% (inactive); in assay [4] (setting [7]), 92.3%; in assay [4] (setting [8]), 79.1%. In addition, the differential viability (reversal) in assay [4] (H69AR cells + 2 uM doxorubicin) was -13.2% (inactive). For the same molecule, the inhibition in assay [5] was -11.1% (inactive); in assay [6] it was 0.48% (inactive).

Regarding `CCC1(C(=O)OC)NC(c2cccc(F)c2)C2C(=O)N(C)C(=O)C21` (centres undefined), the viability is 91% (inactive) in assay [1]; 96.1% (inactive) in assay [2]; 88.3% (inactive) in assay [3]; 89.8% in assay [4] (setting [7]); 88.3% in assay [4] (setting [8]). Moreover, the differential viability (reversal) in assay [4] (H69AR cells + 2 uM doxorubicin) was -1.59% (inactive). The inhibition in assay [5] is -6.08% (inactive); in assay [6] it was 0.73% (inactive).

In general, viability refers to a read-out of living cells in per cent, often relative to untreated cells. As usually defined, the inhibition is the change of the read-out against control, counted positive when it falls.
